Test results published in ChEMBL document CHEMBL5385922 (J Med Chem, 2024).
Calls of active or inactive are those of the source. The calls are words filed in the database; no cut-off is given here.

How the values were obtained:
[1] = molecular target: T1, Protein disulfide-isomerase (Homo sapiens, UniProt P07237); assay: Covalent inhibition of human recombinant PDI assessed as inhibition of E-GSH formation using Di-E-GSSG as substrate at 10 uM measured for 60 mins in presence of DTT and 1 mM GSH by fluorescence based analysis
Summary of the method: (§1)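 Human rPDI incubated with compounds at 10 μM in the presence of DTT (5 μM) or GSH (1 mM). PDI activity read by Di-E-GSSG assay (E-GSH fluorescence). Mean ± SEM of three independent experiments.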
Target sequence in this assay (P07237 18-508 limits assumed): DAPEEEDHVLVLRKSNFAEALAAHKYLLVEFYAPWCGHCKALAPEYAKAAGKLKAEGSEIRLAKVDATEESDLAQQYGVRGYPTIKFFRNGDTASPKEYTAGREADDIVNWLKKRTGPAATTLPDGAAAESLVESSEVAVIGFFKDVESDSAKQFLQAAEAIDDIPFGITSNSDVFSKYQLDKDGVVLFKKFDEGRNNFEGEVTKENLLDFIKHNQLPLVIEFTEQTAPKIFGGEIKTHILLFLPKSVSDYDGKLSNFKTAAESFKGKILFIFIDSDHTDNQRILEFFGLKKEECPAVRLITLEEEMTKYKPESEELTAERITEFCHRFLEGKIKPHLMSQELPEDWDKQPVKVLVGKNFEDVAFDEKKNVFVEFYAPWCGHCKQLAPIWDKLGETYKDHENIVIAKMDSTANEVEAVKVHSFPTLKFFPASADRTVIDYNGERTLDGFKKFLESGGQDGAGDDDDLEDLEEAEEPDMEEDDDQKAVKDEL

[2] = test system: Platelet; assay: Inhibition of tumor cell-induced platelet secretion in human platelets assessed as inhibition of A549-induced PDGF secretion at 100 uM by ELISA; format: functional, cell-based
Summary of the method: (§2)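 Washed human platelets were co-incubated with A549 cells under TCIPA conditions (0.375% plasma, stirred, 37 °C) for 25 min in the aggregometer, then centrifuged at 13,000g for 1 min. Supernatant PDGF-BB measured by ELISA and ATP by bioluminescent assay. Mean ± SEM, at least three independent experiments.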

[3] = test system: Platelet; assay: Inhibition of tumor cell-induced platelet secretion in human platelets assessed as inhibition of A549-induced ATP secretion at 100 uM by bioluminescent assay; format: functional, cell-based; summary of the method: as §2
[4] = test system: Platelet; assay: Antiplatelet activity against tumor cells-stimulated human platelets assessed as inhibition of RPMI-8226 cells-induced platelet aggregation at 100 uM by turbidometric aggregometry; format: functional, cell-based
Summary of the method: (§3)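 Washed human platelets from ACD-anticoagulated blood of healthy volunteers, stirred at 1200 rpm, 37 °C, in 0.375% plasma. Aggregation was induced by A549 (1 × 10^4 cells/mL), MDA-MB-231 (1 × 10^2 cells/mL) or RPMI8226 (1 × 10^5 cells/mL) cells. Read-out is the maximal increase in light transmission by turbidimetric aggregometry. n = 3.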

[5] = test system: Platelet; assay: Antiplatelet activity against tumor cells-stimulated human platelets assessed as inhibition of MDA-MB-231 cells-induced platelet aggregation at 100 uM by turbidometric aggregometry; format: functional, cell-based; summary of the method: as §3
[6] = test system: Platelet; assay: Antiplatelet activity against tumor cells-stimulated human platelets assessed as inhibition of A549 cells-induced platelet aggregation at 100 uM by turbidometric aggregometry; format: functional, cell-based; summary of the method: as §3
[7] = test system: Platelet; assay: Antiplatelet activity in human platelets assessed as inhibition of U46619-induced platelet aggregation by turbidimetric analysis; format: functional, cell-based
Summary of the method: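 Washed human platelets from ACD-anticoagulated volunteer blood, stimulated with U46619 (1 μM). Aggregation measured turbidimetrically under stirring (1200 rpm) at 37 °C as the maximal increase in light transmission.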

[8] = test system: RPMI-8226; assay: Cytotoxicity against human RPMI-8226 cells assessed as reduction in cell viability at 0.001 to 10 uM incubated for 72 hrs by resazurin assay; format: functional, cell-based; conditions: dose 0.001-10 µM
Summary of the method: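 RPMI8226 cells exposed to compounds for 72 h at 37 °C, 5% CO2 with DMSO control; viability measured by resazurin assay, n = 4.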

[9] = molecular target: T1, Protein disulfide-isomerase; assay: Covalent inhibition of PDI (unknown origin) by GSSG fluorescence assay
Target sequence in this assay (P07237 whole entry): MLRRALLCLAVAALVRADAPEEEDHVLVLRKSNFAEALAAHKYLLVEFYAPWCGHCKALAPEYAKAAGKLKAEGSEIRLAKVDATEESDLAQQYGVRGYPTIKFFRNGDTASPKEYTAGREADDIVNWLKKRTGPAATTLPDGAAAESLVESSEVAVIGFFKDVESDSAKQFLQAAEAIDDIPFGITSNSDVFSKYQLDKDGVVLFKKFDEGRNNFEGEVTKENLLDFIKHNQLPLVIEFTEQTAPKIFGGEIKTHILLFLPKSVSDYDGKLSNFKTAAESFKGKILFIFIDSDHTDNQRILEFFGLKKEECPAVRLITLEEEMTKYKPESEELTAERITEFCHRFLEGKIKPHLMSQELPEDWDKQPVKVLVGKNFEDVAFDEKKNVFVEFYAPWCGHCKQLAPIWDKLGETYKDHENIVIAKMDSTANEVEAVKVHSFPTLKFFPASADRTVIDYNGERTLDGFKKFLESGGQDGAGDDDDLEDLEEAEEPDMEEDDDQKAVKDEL

[10] = molecular target: T1, Protein disulfide-isomerase; assay: Non-covalent inhibition of human recombinant PDI assessed as inhibition of E-GSH formation using Di-E-GSSG as substrate at 10 uM measured for 60 mins in presence of DTT and 1 mM GSH by fluorescence based analysis; summary of the method: as §1
Target sequence in this assay (P07237 18-508 limits assumed): as the sequence (P07237 18-508 limits assumed) above

[11] = Stability of the compound in aqueous solution at 400 uM measured after 30 mins by UPLC-MS analysis; format: physicochemical; conditions: buffer, 0.5 h
Summary of the method: (§4)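 Compounds (400 μM) incubated in water with or without GSH (4 mM) at 37 °C for 30 min. Diluted 1:1 with methanol, then analysed by UPLC-MS on a BEH C18 column (water/acetonitrile gradient, 0.4 mL/min, 40 °C) in positive/negative ion mode.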

[12] = GSH reactivity in aqueous solution assessed as GSH-adduct formation at 400 uM incubated for 30 mins in presence of GSH by UPLC-MS analysis; format: physicochemical; conditions: buffer, 0.5 h; summary of the method: as §4
[13] = molecular target: T1, Protein disulfide-isomerase; assay: Non-covalent inhibition of PDI (unknown origin) by GSSG fluorescence assay
Target sequence in this assay (P07237 whole entry): as the sequence (P07237 whole entry) above

[14] = test system: Platelet; assay: Antiplatelet activity against tumor cells-stimulated human platelets assessed as inhibition of RPMI-8226 cells-induced platelet aggregation at 1 uM by turbidometric aggregometry; format: functional, cell-based; summary of the method: as §3
[15] = test system: Platelet; assay: Antiplatelet activity against tumor cells-stimulated human platelets assessed as inhibition of A549 cells-induced platelet aggregation at 1 uM by turbidometric aggregometry; format: functional, cell-based; summary of the method: as §3
[16] = test system: Platelet; assay: Inhibition of tumor cell-induced platelet secretion in human platelets assessed as inhibition of A549-induced PDGF secretion at 1 uM by ELISA; format: functional, cell-based; summary of the method: as §2
[17] = test system: Platelet; assay: Inhibition of tumor cell-induced platelet secretion in human platelets assessed as inhibition of A549-induced ATP secretion at 1 uM by bioluminescent assay; format: functional, cell-based; summary of the method: as §2
[18] = test system: Platelet; assay: Antiplatelet activity against tumor cells-stimulated human platelets assessed as inhibition of MDA-MB-231 cells-induced platelet aggregation at 1 uM by turbidometric aggregometry; format: functional, cell-based; summary of the method: as §3
[19] = molecular target: T1, Protein disulfide-isomerase; assay: Covalent inhibition of PDI (unknown origin) by insulin aggregation assay
Target sequence in this assay (P07237 whole entry): as above

[20] = test system: Platelet; assay: Antiplatelet activity against tumor cells-stimulated human platelets assessed as inhibition of RPMI-8226 cells-induced platelet aggregation at 2 uM by turbidometric aggregometry; format: functional, cell-based; summary of the method: as §3
[21] = test system: Platelet; assay: Inhibition of tumor cell-induced platelet secretion in human platelets assessed as inhibition of A549-induced PDGF secretion at 1 to 5 uM by ELISA; format: functional, cell-based; conditions: dose 1-5 µM; summary of the method: as §2
[22] = test system: Platelet; assay: Antiplatelet activity against tumor cells-stimulated human platelets assessed as inhibition of A549 cells-induced platelet aggregation at 2 uM by turbidometric aggregometry; format: functional, cell-based; summary of the method: as §3
[23] = test system: Platelet; assay: Antiplatelet activity against tumor cells-stimulated human platelets assessed as inhibition of MDA-MB-231 cells-induced platelet aggregation at 2 uM by turbidometric aggregometry; format: functional, cell-based; summary of the method: as §3
[24] = test system: A549; assay: Inhibition of platelet-enhanced cell growth in human A549 cells assessed as reduction in cell viability at 0.5 to 2 uM co-incubated with platelets for 48 hrs by trypan blue exclusion assay; format: functional, cell-based; conditions: dose 0.5-2 µM
Summary of the method: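 A549 cells (1 × 10^4/well) co-incubated with washed human platelets (1 × 10^7/well) in 0.375% plasma for 48 h at 37 °C, 5% CO2. After PBS washing, viable cancer cells counted by trypan blue exclusion. Mean ± SEM, at least three independent experiments.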

[25] = molecular target: T2, Protein disulfide-isomerase A4 (Homo sapiens, UniProt P13667); assay: Inhibition of human recombinant ERp72 assessed as inhibition of E-GSH formation using Di-E-GSSG as substrate measured for 60 mins in presence of DTT by fluorescence based analysis
T2 sequence (P13667 whole entry): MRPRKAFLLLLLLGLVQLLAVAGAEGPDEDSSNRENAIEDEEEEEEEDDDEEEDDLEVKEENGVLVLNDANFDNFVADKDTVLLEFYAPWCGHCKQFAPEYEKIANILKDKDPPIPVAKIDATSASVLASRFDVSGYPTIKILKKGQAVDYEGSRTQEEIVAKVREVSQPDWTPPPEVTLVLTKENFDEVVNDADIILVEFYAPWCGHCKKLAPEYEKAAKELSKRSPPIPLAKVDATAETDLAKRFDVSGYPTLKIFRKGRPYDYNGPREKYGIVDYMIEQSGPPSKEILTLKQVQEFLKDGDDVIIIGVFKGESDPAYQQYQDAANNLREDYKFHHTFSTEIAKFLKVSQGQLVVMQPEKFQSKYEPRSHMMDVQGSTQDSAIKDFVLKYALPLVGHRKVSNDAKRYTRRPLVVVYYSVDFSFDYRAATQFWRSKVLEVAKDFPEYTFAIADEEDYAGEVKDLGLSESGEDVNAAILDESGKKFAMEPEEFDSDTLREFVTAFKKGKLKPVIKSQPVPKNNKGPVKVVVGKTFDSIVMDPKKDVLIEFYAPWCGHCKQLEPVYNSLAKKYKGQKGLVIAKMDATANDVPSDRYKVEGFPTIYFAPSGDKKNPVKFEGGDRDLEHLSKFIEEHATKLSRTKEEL
Summary of the method: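 Recombinant human ERp72 reductase activity measured with Di-E-GSSG substrate, started with DTT, by fluorometry of E-GSH formation. Mean ± SEM, n = 3.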

[26] = test system: Platelet; assay: Inhibition of tumor cell-induced platelet secretion in human platelets assessed as inhibition of A549-induced ATP secretion at 1 to 5 uM by bioluminescent assay; format: functional, cell-based; conditions: dose 1-5 µM; summary of the method: as §2
[27] = test system: A549; assay: Cytotoxicity against human A549 cells assessed as reduction in cell viability at 0.5 to 2 uM incubated for 48 hrs by trypan bue exclusion assay; format: functional, cell-based; conditions: dose 0.5-2 µM
[28] = test system: Platelet; assay: Antiplatelet activity in human platelets assessed as inhibition of collagen-induced platelet aggregation upto 40 uM by turbidimetric analysis; format: functional, cell-based
[29] = test system: MDA-MB-231; assay: Cytotoxicity against human MDA-MB-231 cells assessed as reduction in cell viability incubated for 24 hrs by resazurin assay; format: functional, cell-based
Summary of the method: (§5)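 Cell lines kept at 37 °C in humidified 5% CO2. Cells exposed to compounds for 24 h with DMSO control; viability measured by resazurin assay. Mean ± SEM, n = 3.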

[30] = test system: Platelet; assay: Antiplatelet activity in human platelets assessed as inhibition of U46619-induced platelet aggregation upto 40 uM by turbidimetric analysis; format: functional, cell-based
[31] = test system: RPMI-8226; assay: Cytotoxicity against human RPMI-8226 cells assessed as reduction in cell viability incubated for 24 hrs by resazurin assay; format: functional, cell-based; summary of the method: as §5
[32] = test system: A549; assay: Cytotoxicity against human A549 cells assessed as reduction in cell viability incubated for 24 hrs by resazurin assay; format: functional, cell-based; summary of the method: as §5
[33] = test system: U-87 MG; assay: Cytotoxicity against human U87 cells assessed as reduction in cell viability incubated for 24 hrs by resazurin assay; format: functional, cell-based, U-87MG ATCC; summary of the method: as §5

COc1cccc(SC2=CC(=O)c3cccc(O)c3C2=O)c1
inhibition [1]: Active

CC(=O)Oc1ccccc1C(=O)O [ASPIRIN]
inhibition [2]: inactive | inhibition [3]: inactive | Activity [4]: inactive | Activity [5]: inactive | Activity [6]: inactive | IC50 [7]: > 200 µM

COc1ccc(N2C(=O)/C(=C\c3ccc([N+](=O)[O-])s3)SC2=S)cc1
Activity [8]: Active | IC50 [9]: 2.9 µM

COc1ccc(SC2=C(c3ccc(O)cc3O)C(=O)c3c(O)cccc3C2=O)cc1
inhibition [10]: Active | Stability [11]: Stable | Activity [12]: Not Active

O=c1c(O[C@@H]2O[C@H](CO)[C@@H](O)[C@H](O)[C@H]2O)c(-c2ccc(O)c(O)c2)oc2cc(O)cc(O)c12 [ISOQUERCETIN]
inhibition [10]: Active | IC50 [13]: 7.1 µM

CCCSc1nc(N[C@@H]2C[C@H]2c2ccc(F)c(F)c2)c2nnn([C@@H]3C[C@H](OCCO)[C@@H](O)[C@H]3O)c2n1
Activity [14]: inactive | Activity [15]: inactive | inhibition [16]: inactive | inhibition [17]: inactive | Activity [18]: inactive

C#CC(=O)N(c1ccc(OC)cc1OC)C(C(=O)NCC(=O)OCC)c1cccs1 (stereo unspecified)
IC50 [19]: 10 µM

C#CCCCNC(=O)[C@@H](CCNC(=O)[C@H](Cc1ccccc1)NC(=O)OC(C)(C)C)Cc1ccc(OS(=O)(=O)C=C)cc1
IC50 [19]: 1.7 µM

CC(=O)OC[C@H]1O[C@H](OC2=CC(=O)c3cccc(O)c3C2=O)[C@H](OC(C)=O)[C@@H](OC(C)=O)[C@@H]1OC(C)=O
Activity [20]: Active | inhibition [21]: Active | Activity [22]: Active | Activity [23]: Active | inhibition [24]: Active | IC50 [25]: 4.01 µM | inhibition [1]: Active | inhibition [26]: Active | Activity [27]: inactive

CC(C)(C)CN(C(=O)CCl)C1CCS(=O)(=O)C1 (stereo unspecified)
Activity [28]: inactive | IC50 [29]: Not Active | Activity [30]: inactive | IC50 [31]: Not Active | IC50 [32]: Not Active

CC(=O)O[C@@H]1O[C@H](CSC2=CC(=O)c3cccc(O)c3C2=O)[C@@H](OC(C)=O)[C@H](OC(C)=O)[C@H]1OC(C)=O
Activity [20]: Active | inhibition [21]: Active | Activity [22]: Active | IC50 [33]: > 20 µM | Activity [23]: Active | inhibition [24]: Active | inhibition [1]: Active | inhibition [26]: Active | Activity [27]: inactive

CC(=O)OC[C@H]1O[C@@H](SC2=C(c3ccc(O)cc3O)C(=O)c3c(O)cccc3C2=O)[C@H](OC(C)=O)[C@@H](OC(C)=O)[C@@H]1OC(C)=O
Activity [12]: Active | inhibition [1]: Active
